These results are taken from PMC9870020 (Tissue Barriers, 2022).

For series [1], the system named is Caco-2 epithelial cell layers. The series can be described thus: Permeability of fluorescent markers. The note with it: Caco-2 layers. The format is cell-based. The method, boiled down: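 Caco-2 cells (passage 35–39) were grown 21 days on collagen-coated 0.33 cm2 inserts (0.4 µm pores) and equilibrated 30 min in warm HBSS. Test compound with FD-4 (0.25 mM) or other marker in HBSS was applied apically. Basolateral fluorescence (ex 485/em 520 nm) was read over 180 min against a calibration curve to give Papp. TEER was measured before and after. Triplicates, mean ± S.D.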

Series [2] has as its system nasal epithelial cell layers. To be noted: cited from earlier work.
A further series concerns epithelial cell layers. To be noted: cited from earlier work.
The test system of the next series is epithelial cells. To be noted: cited from earlier work.
For series [3] the following is noted: concentration of 625 µM; cited from earlier work.
The conditions of series [4]: cited from earlier work.
The conditions of series [5]: 2 mM; cited from earlier work.

For L-myr-ARRAR [LW-5], the “Permeability of FD-4 (Papp) in the presence of L-R5 analogues” value in series [1] (Figure 6A, peptides 50 µM, FD-4 0.25 mM, 180 min, mean n = 3) was “significantly lower than with L-R5”.
As for L-myr-ARRWR [L-R5], in series [2], the “Reversibility of TJ modulation by the peptide” value is reported as “rapidly reversible”. The “Size of molecules transported paracellularly with L-R5” value in series [2] (nasal epithelial cell layers in vitro, previously shown) is reported as “up to 4 kDa”. For the same molecule, in the series with epithelial cell layers, the “Passage of the peptide across epithelial cell layers” value was “not to cross epithelial cell layers”. In addition, the “Molecular weight limit of opening of TJs caused by L-R5” value in series [1] (L-R5 50 µM, from sodium fluorescein, FD-4 and FD-150 permeability) is listed as 150 kDa. Further, the “Permeability of sodium fluorescein in the presence of L-R5” value in series [1] (Figure 5, L-R5 50 µM, 180 min, mean n = 3) is reported as “higher permeability compared to FD-4”. Also, in the series with epithelial cells, the “Epithelial cytotoxicity in vitro” value is “lack of epithelial cytotoxicity”.
With `CC(C)(C)[C@]1(O)CC2OC(=O)CC23C(=O)OC2OC(=O)[C@H](O)C231` (stereo partly shown) [bilobalide, Bilobalide], the Cytotoxicity of bilobalide result in series [3] is recorded as “no cytotoxicity”.
In the case of `CCCCCCCCCC(=O)[O-].[Na+]` [C10, sodium caprate], in series [4], the “Toxicity of C10” value was “no toxicity was demonstrated”.
For the molecule `CCCCCCCCCCCCOS(=O)(=O)[O-].[Na+]` [SDS, Sodium dodecylsulfate], the “Toxicity of SDS” value in series [5] was “toxic”.
